{"source": "ChEMBL document CHEMBL1150156", "about": "“Semisynthesis of new sarcophine derivatives with chemopreventive activity” (J Nat Prod, 2002)", "key": {"[1]": {"assay": "Cytotoxicity against human Raji cells assessed as cell viability at 1000 molar ratio", "format": "cell-based", "settings": "read-out: Activity", "in_short": "(§1)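 Raji cells (EBV nonproducer type) serve as indicator cells in the TPA-induced EBV-EA activation assay. Sample is dosed as a mol ratio to TPA, with TPA at 32 pmol; ×1000 corresponds to 32 nmol/mL sample. Viability of the indicator cells is reported as a percentage.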"}, "[2]": {"assay": "Cytotoxicity against human Raji cells assessed as cell viability at 100 molar ratio", "format": "cell-based", "settings": "read-out: Activity", "in_short": "as §1"}, "[3]": {"assay": "Cytotoxicity against human Raji cells assessed as cell viability at 500 molar ratio", "format": "cell-based", "settings": "read-out: Activity", "in_short": "as §1"}, "Raji [4]": {"test_system": "Raji", "assay": "Inhibition of TPA-induced EBV-early antigen activation in human Raji cells assessed as early antigen induction at 500 molar ratio relative to TPA", "format": "cell-based", "settings": "human gammaherpesvirus 4", "in_short": "(§2)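 EBV early antigen induction is measured in Raji cells (virus nonproducer type) stimulated with TPA at 32 pmol. Sample concentration is expressed as mol ratio/TPA; ×1000 equals 32 nmol/mL. EA induction is expressed as a percentage of the positive (TPA-only) value, set as 100%.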"}, "Raji [5]": {"test_system": "Raji", "assay": "Inhibition of TPA-induced EBV-early antigen activation in human Raji cells assessed as early antigen induction at 1000 molar ratio relative to TPA", "format": "cell-based", "settings": "human gammaherpesvirus 4", "in_short": "as §2"}, "Raji [6]": {"test_system": "Raji", "assay": "Inhibition of TPA-induced EBV-early antigen activation in human Raji cells assessed as early antigen induction at 10 molar ratio relative to TPA", "settings": "human gammaherpesvirus 4"}, "[7]": {"assay": "Cytotoxicity against human Raji cells assessed as cell viability at 10 molar ratio", "format": "cell-based", "settings": "read-out: Activity", "in_short": "as §1"}, "Raji [8]": {"test_system": "Raji", "assay": "Inhibition of TPA-induced EBV-early antigen activation in human Raji cells assessed as early antigen induction at 100 molar ratio relative to TPA", "format": "cell-based", "settings": "human gammaherpesvirus 4", "in_short": "as §2"}}}
{"compound": "C/C1=C\\C=C(\\[C@@](C)(O)CO)CC(=O)/C(C)=C/CC[C@]2(C)O[C@H]2CC1", "values": [{"measurement": "viability at 1000 molar ratio", "setting": "[1]", "result": 60, "unit": "%"}, {"measurement": "viability at 100 molar ratio", "setting": "[2]", "result": "> 80", "unit": "%"}, {"measurement": "viability at 500 molar ratio", "setting": "[3]", "result": "> 80", "unit": "%"}, {"measurement": "EBV early antigen induction (% of TPA control)", "setting": "Raji [4]", "result": 56.7, "unit": "%"}, {"measurement": "EBV early antigen induction (% of TPA-only control)", "setting": "Raji [5]", "result": 8.3, "unit": "%"}, {"measurement": "EBV early antigen induction relative to TPA", "setting": "Raji [6]", "result": 94, "unit": "%"}, {"measurement": "viability at 10 molar ratio", "setting": "[7]", "result": "> 80", "unit": "%"}, {"measurement": "EBV early antigen induction (% of TPA-only control)", "setting": "Raji [8]", "result": 75.1, "unit": "%"}]}
{"compound": "C/C1=C\\C=C(\\[C@@](C)(O)CO)CC/C(C=O)=C/CC[C@]2(C)O[C@H]2CC1", "values": [{"measurement": "viability at 1000 molar ratio", "setting": "[1]", "result": 60, "unit": "%"}, {"measurement": "viability at 100 molar ratio", "setting": "[2]", "result": "> 80", "unit": "%"}, {"measurement": "viability at 500 molar ratio", "setting": "[3]", "result": "> 80", "unit": "%"}, {"measurement": "EBV early antigen induction (% of TPA control)", "setting": "Raji [4]", "result": 52.4, "unit": "%"}, {"measurement": "EBV early antigen induction (% of TPA-only control)", "setting": "Raji [5]", "result": 3.6, "unit": "%"}, {"measurement": "EBV early antigen induction relative to TPA", "setting": "Raji [6]", "result": 90.6, "unit": "%"}, {"measurement": "viability at 10 molar ratio", "setting": "[7]", "result": "> 80", "unit": "%"}, {"measurement": "EBV early antigen induction (% of TPA-only control)", "setting": "Raji [8]", "result": 71.3, "unit": "%"}]}
{"compound": "C/C1=C\\C=C(\\[C@@](C)(O)CO)C[C@H](O)/C(C)=C/CC[C@]2(C)O[C@H]2CC1", "values": [{"measurement": "viability at 1000 molar ratio", "setting": "[1]", "result": 60, "unit": "%"}, {"measurement": "viability at 100 molar ratio", "setting": "[2]", "result": "> 80", "unit": "%"}, {"measurement": "viability at 500 molar ratio", "setting": "[3]", "result": "> 80", "unit": "%"}, {"measurement": "EBV early antigen induction (% of TPA control)", "setting": "Raji [4]", "result": 55.8, "unit": "%"}, {"measurement": "EBV early antigen induction (% of TPA-only control)", "setting": "Raji [5]", "result": 5.9, "unit": "%"}, {"measurement": "EBV early antigen induction relative to TPA", "setting": "Raji [6]", "result": 93.8, "unit": "%"}, {"measurement": "viability at 10 molar ratio", "setting": "[7]", "result": "> 80", "unit": "%"}, {"measurement": "EBV early antigen induction (% of TPA-only control)", "setting": "Raji [8]", "result": 74.6, "unit": "%"}]}
{"compound": "C/C1=C\\C=C(\\[C@@](C)(O)CO)C[C@@H](O)/C(C)=C/CC[C@]2(C)O[C@H]2CC1", "values": [{"measurement": "viability at 1000 molar ratio", "setting": "[1]", "result": 60, "unit": "%"}, {"measurement": "viability at 100 molar ratio", "setting": "[2]", "result": "> 80", "unit": "%"}, {"measurement": "viability at 500 molar ratio", "setting": "[3]", "result": "> 80", "unit": "%"}, {"measurement": "EBV early antigen induction (% of TPA control)", "setting": "Raji [4]", "result": 54.2, "unit": "%"}, {"measurement": "EBV early antigen induction (% of TPA-only control)", "setting": "Raji [5]", "result": 5.7, "unit": "%"}, {"measurement": "EBV early antigen induction relative to TPA", "setting": "Raji [6]", "result": 92.6, "unit": "%"}, {"measurement": "viability at 10 molar ratio", "setting": "[7]", "result": "> 80", "unit": "%"}, {"measurement": "EBV early antigen induction (% of TPA-only control)", "setting": "Raji [8]", "result": 72.9, "unit": "%"}]}
{"compound": "C/C1=C\\C=C(\\C(C)C)[C@@H](O)C/C(C)=C/CC/C(C)=C/CC1", "values": [{"measurement": "viability at 1000 molar ratio", "setting": "[1]", "result": 50, "unit": "%"}, {"measurement": "viability at 100 molar ratio", "setting": "[2]", "result": "> 80", "unit": "%"}, {"measurement": "viability at 500 molar ratio", "setting": "[3]", "result": "> 80", "unit": "%"}, {"measurement": "EBV early antigen induction (% of TPA control)", "setting": "Raji [4]", "result": 60.4, "unit": "%"}, {"measurement": "EBV early antigen induction (% of TPA-only control)", "setting": "Raji [5]", "result": 11.7, "unit": "%"}, {"measurement": "EBV early antigen induction relative to TPA", "setting": "Raji [6]", "result": 97.3, "unit": "%"}, {"measurement": "viability at 10 molar ratio", "setting": "[7]", "result": "> 80", "unit": "%"}, {"measurement": "EBV early antigen induction (% of TPA-only control)", "setting": "Raji [8]", "result": 79.1, "unit": "%"}]}
{"compound": "C/C(CO)=C1\\CC/C(C)=C/CC[C@]2(C)O[C@H]2CC/C(C)=C/[C@@H]1O", "values": [{"measurement": "viability at 1000 molar ratio", "setting": "[1]", "result": 60, "unit": "%"}, {"measurement": "viability at 100 molar ratio", "setting": "[2]", "result": "> 80", "unit": "%"}, {"measurement": "viability at 500 molar ratio", "setting": "[3]", "result": "> 80", "unit": "%"}, {"measurement": "EBV early antigen induction (% of TPA control)", "setting": "Raji [4]", "result": 57.3, "unit": "%"}, {"measurement": "EBV early antigen induction (% of TPA-only control)", "setting": "Raji [5]", "result": 9.6, "unit": "%"}, {"measurement": "EBV early antigen induction relative to TPA", "setting": "Raji [6]", "result": 94.1, "unit": "%"}, {"measurement": "viability at 10 molar ratio", "setting": "[7]", "result": "> 80", "unit": "%"}, {"measurement": "EBV early antigen induction (% of TPA-only control)", "setting": "Raji [8]", "result": 75.5, "unit": "%"}]}
{"compound": "CC1=C2CC/C(C=O)=C/CC[C@]3(C)O[C@H]3CC/C(C)=C/[C@@H]2OC1=O", "values": [{"measurement": "viability at 1000 molar ratio", "setting": "[1]", "result": 60, "unit": "%"}, {"measurement": "viability at 100 molar ratio", "setting": "[2]", "result": "> 80", "unit": "%"}, {"measurement": "viability at 500 molar ratio", "setting": "[3]", "result": "> 80", "unit": "%"}, {"measurement": "EBV early antigen induction (% of TPA control)", "setting": "Raji [4]", "result": 60.8, "unit": "%"}, {"measurement": "EBV early antigen induction (% of TPA-only control)", "setting": "Raji [5]", "result": 12.7, "unit": "%"}, {"measurement": "EBV early antigen induction relative to TPA", "setting": "Raji [6]", "result": 96, "unit": "%"}, {"measurement": "viability at 10 molar ratio", "setting": "[7]", "result": "> 80", "unit": "%"}, {"measurement": "EBV early antigen induction (% of TPA-only control)", "setting": "Raji [8]", "result": 81.3, "unit": "%"}]}
{"compound": "CC1=C2CC/C(C)=C/CC[C@]3(C)O[C@H]3CC/C(C)=C/[C@@H]2OC1=O", "note": "[SARCOPHINE]", "values": [{"measurement": "viability at 1000 molar ratio", "setting": "[1]", "result": 60, "unit": "%"}, {"measurement": "viability at 100 molar ratio", "setting": "[2]", "result": "> 80", "unit": "%"}, {"measurement": "viability at 500 molar ratio", "setting": "[3]", "result": "> 80", "unit": "%"}, {"measurement": "EBV early antigen induction (% of TPA control)", "setting": "Raji [4]", "result": 67.5, "unit": "%"}, {"measurement": "EBV early antigen induction (% of TPA-only control)", "setting": "Raji [5]", "result": 19.6, "unit": "%"}, {"measurement": "EBV early antigen induction relative to TPA", "setting": "Raji [6]", "result": 100, "unit": "%"}, {"measurement": "viability at 10 molar ratio", "setting": "[7]", "result": "> 80", "unit": "%"}, {"measurement": "EBV early antigen induction (% of TPA-only control)", "setting": "Raji [8]", "result": 84, "unit": "%"}]}
{"compound": "CC1=C2C[C@H](O)/C(C)=C/CC[C@]3(C)O[C@H]3CC/C(C)=C/[C@@H]2OC1=O", "values": [{"measurement": "viability at 1000 molar ratio", "setting": "[1]", "result": 60, "unit": "%"}, {"measurement": "viability at 100 molar ratio", "setting": "[2]", "result": "> 80", "unit": "%"}, {"measurement": "viability at 500 molar ratio", "setting": "[3]", "result": "> 80", "unit": "%"}, {"measurement": "EBV early antigen induction (% of TPA control)", "setting": "Raji [4]", "result": 62.8, "unit": "%"}, {"measurement": "EBV early antigen induction (% of TPA-only control)", "setting": "Raji [5]", "result": 14.2, "unit": "%"}, {"measurement": "EBV early antigen induction relative to TPA", "setting": "Raji [6]", "result": 100, "unit": "%"}, {"measurement": "viability at 10 molar ratio", "setting": "[7]", "result": "> 80", "unit": "%"}, {"measurement": "EBV early antigen induction (% of TPA-only control)", "setting": "Raji [8]", "result": 81.3, "unit": "%"}]}
